Reference: ChEMBL document CHEMBL4138113, “Novel propanamides as fatty acid amide hydrolase inhibitors” (Eur J Med Chem, 2017)
pKi: −log10 of the molar value. Activity calls are given as the source filed them.

Tests used:
[1] = molecular target: T1, Fatty-acid amide hydrolase 1 (Mus musculus) (UniProt O08914); experiment: Inhibition of B6CBAF1/J mouse brain FAAH using [3H]AEA as substrate after 10 mins in presence of N-(3-Methylpyridin-2-yl)-2-(4-((2-(trifluoromethyl)pyridin-4-yl)amino)phenyl)propanamide by Dixon plot analysis
T1 sequence (whole entry): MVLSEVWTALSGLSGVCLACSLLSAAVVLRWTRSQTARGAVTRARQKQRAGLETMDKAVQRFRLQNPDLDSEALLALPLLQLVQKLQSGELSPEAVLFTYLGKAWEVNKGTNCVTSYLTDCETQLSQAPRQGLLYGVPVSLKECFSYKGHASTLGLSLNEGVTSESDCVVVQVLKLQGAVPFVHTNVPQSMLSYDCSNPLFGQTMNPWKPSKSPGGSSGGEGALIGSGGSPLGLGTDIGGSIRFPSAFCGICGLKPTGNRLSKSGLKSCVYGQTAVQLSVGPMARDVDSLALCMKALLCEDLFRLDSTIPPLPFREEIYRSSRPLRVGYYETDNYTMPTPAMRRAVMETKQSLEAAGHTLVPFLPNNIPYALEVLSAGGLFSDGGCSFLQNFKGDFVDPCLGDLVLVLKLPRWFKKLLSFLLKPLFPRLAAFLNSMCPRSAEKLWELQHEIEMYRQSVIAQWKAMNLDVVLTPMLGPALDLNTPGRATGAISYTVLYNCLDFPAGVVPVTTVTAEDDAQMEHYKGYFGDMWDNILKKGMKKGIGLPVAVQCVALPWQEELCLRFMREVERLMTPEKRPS
Procedure, shortened: (§1)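 Kinetic study in brain homogenate from male B6CBAF1/J mice (0.3 µg protein per assay). [3H]AEA hydrolysis ran for 10 min at 37 °C in Tris-EDTA buffer, pH 7.4, with the AEA:fatty acid-free BSA ratio held at 1:~4.5. Products were separated on charcoal and counted by scintillation. Competitive, mixed-type and non-competitive fits were compared by Akaike's criterion.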

[2] = molecular target: T2, Fatty-acid amide hydrolase 1 (Rattus norvegicus, UniProt P97612); experiment: Competitive inhibition of rat brain FAAH using [3H]AEA as substrate after 10 mins by Dixon plot analysis
T2 sequence (P97612 whole entry): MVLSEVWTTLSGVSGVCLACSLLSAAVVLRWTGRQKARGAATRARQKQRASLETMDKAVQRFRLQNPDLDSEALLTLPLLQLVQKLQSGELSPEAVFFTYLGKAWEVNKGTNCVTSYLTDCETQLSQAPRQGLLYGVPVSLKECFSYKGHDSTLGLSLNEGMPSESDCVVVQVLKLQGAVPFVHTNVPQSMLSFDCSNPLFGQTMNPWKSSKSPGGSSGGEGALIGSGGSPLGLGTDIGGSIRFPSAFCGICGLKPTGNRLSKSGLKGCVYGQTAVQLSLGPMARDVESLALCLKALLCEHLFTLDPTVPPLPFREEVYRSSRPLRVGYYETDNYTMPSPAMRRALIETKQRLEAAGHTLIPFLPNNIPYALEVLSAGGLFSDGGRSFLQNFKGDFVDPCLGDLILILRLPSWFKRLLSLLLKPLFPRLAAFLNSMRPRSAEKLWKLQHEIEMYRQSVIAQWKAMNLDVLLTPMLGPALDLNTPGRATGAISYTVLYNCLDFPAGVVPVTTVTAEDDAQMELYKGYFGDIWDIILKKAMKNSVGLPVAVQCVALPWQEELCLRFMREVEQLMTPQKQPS
Procedure, shortened: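 Kinetic study in rat brain homogenate (1 µg protein per assay). [3H]AEA hydrolysis ran for 10 min at 37 °C in Tris-EDTA buffer, pH 7.4, with the AEA:fatty acid-free BSA ratio held at 1:~4.5 across substrate levels. Radioactivity was measured by charcoal separation and scintillation counting. Data were fitted to competitive, mixed-type and non-competitive models, and the best model was chosen by Akaike's criterion.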

Homo sapiens = species on record: Homo sapiens; experiment: Selectivity ratio of IC50 for FAAH T488A mutant (unknown origin) expressed in human HeLa cells after 2 hrs to IC50 for FAAH (unknown origin) expressed in human HeLa cells transfected with empty vector after 2 hrs; assay type: cell-based
[3] = molecular target: T1, Fatty-acid amide hydrolase 1 (Mus musculus); experiment: Inhibition of B6CBAF1/J mouse brain FAAH using [3H]AEA as substrate after 10 mins in presence of N-(3-Chloropyridin-2-yl)-2-(4-((2-(trifluoromethyl)pyridin-4-yl)amino)phenyl)propanamide by Dixon plot analysis; procedure, shortened: as §1

SMILES | inhibition [1] | pKi [2] | Ratio IC50 (Homo sapiens) | inhibition [3]
CC(C(=O)Nc1ncccc1Cl)c1ccc(Nc2ccnc(C(F)(F)F)c2)cc1 (centres undefined) | Active |  |  | 
Cc1cccnc1NC(=O)C(C)c1ccc(Nc2ccnc(C(F)(F)F)c2)cc1 (centres undefined) |  | 6.41 | 3.8 | Active
